Reference: ChEMBL document CHEMBL2062406, “Fluorocyclopentenyl-cytosine with broad spectrum and potent antitumor activity” (J Med Chem, 2012)
pIC50: −log10 of the molar value. Active and inactive are the calls of the source. No cut-off for these calls is given here.

Assays:
MKN-45 [1] = test: Antitumor activity against human MKN45 cells at 1 uM by SRB method; format: functional, cell-based
MDA-MB-231 [2] = test: Antitumor activity against human MDA-MB-231 cells at 1 uM by SRB method; format: functional, cell-based
MCF7 [3] = test: Antitumor activity against human MCF7 cells at 1 uM by SRB method; format: functional, cell-based
A549 [4] = test: Antitumor activity against human A549 cells by SRB method; format: functional, cell-based
HT-29 [5] = test: Antitumor activity against human HT-29 cells at 1 uM by SRB method; format: functional, cell-based
HCT-116 [6] = test: Antitumor activity against human HCT116 cells at 1 uM by SRB method; format: functional, cell-based
NCI-H226 [7] = test: Antitumor activity against human NCI-H226 cells at 1 uM by SRB method; format: functional, cell-based
PC-3 [8] = test: Antitumor activity against human PC3 cells by SRB method; format: functional, cell-based
Mus musculus = test: Toxicity in nu/nu mouse xenografted with human A549 cells assessed as change in body weight 3 to 10 mg/kg, ip administered three times a week for 3 weeks; format: organism-based; design: dose 3-10 mg/kg, route intraperitoneal; settings: in vivo, 504 h
Procedure, shortened: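 Mouse body weight was monitored throughout in male nu/nu mice bearing subcutaneous A549 flank xenografts (3 × 10⁶ cells). These mice received 3 or 10 mg/kg intraperitoneally three times a week for three weeks, starting when tumors reached about 100 mm³, and were compared with vehicle controls.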

A549 [9] = test: Antitumor activity against human A549 cells xenografted in ip dosed nu/nu mouse assessed as tumor growth inhibition administered three times a week for 3 weeks; format: functional, organism-based
Procedure, shortened: (§1)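 Male nu/nu mice received 3 × 10⁶ A549 cells subcutaneously in the right flank. Dosing began at about 100 mm³ tumor volume: 3 or 10 mg/kg intraperitoneally, three times a week for three weeks. Tumor volume was measured by caliper every 2−3 days. Percent inhibition of tumor volume was calculated against a vehicle-treated control group.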

MCF7 [10] = test: Antitumor activity against human MCF7 cells by SRB method; format: functional, cell-based
A549 [11] = test: Antitumor activity against human A549 cells xenografted in nu/nu mouse assessed as inhibition of tumor volume at 3 mg/kg, ip administered three times a week for 3 weeks; format: functional; settings: 504 h, route intraperitoneal; procedure, shortened: as §1
HeLa [12] = test: Antitumor activity against human HeLa cells by SRB method; format: functional, cell-based
LNCaP [13] = test: Antitumor activity against human LNCAP cells by SRB method; format: functional, cell-based
U-251 [14] = test: Antitumor activity against human U251 cells by SRB method; format: functional, cell-based
PANC-1 [15] = test: Antitumor activity against human PANC1 cells at 1 uM by SRB method; format: functional, cell-based
[16] = (§2) Antitumor activity against human UMRC2 cells by SRB method; format: functional, cell-based
MDA-MB-231 [17] = test: Inhibition of DNMT-1 protein human expression in MDA-MB-231 cells after 24 hrs by Western blot analysis; format: functional, cell-based
Procedure, shortened: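 MDA-MB-231 cells were exposed to 0, 1, 1.5, 2 or 5 μM for 24 h. DNMT-1 protein was detected by Western blot, with actin as the loading control. Blots are representative of two independent cell cultures.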

HT-29 [18] = test: Antitumor activity against human HT-29 cells by SRB method; format: functional, cell-based
OVCAR-3 [19] = test: Antitumor activity against human OVCAR3 cells by SRB method; format: functional, cell-based
SK-MEL-28 [20] = test: Antitumor activity against human SK-MEL-28 cells by SRB method; format: functional, cell-based
A549 [21] = test: Antitumor activity against human A549 cells xenografted in ip dosed nu/nu mouse assessed as inhibition of tumor weight administered three times a week for 3 weeks; format: functional, organism-based
Procedure, shortened: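 Male nu/nu mice carried subcutaneous right-flank A549 xenografts (3 × 10⁶ cells). Treatment started at about 100 mm³ with 3 or 10 mg/kg intraperitoneally, three times weekly for three weeks. Tumors were excised and weighed on day 38. Comparison was with the vehicle control group, with significance at p < 0.05 or p < 0.01.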

A549 [22] = test: Antitumor activity against human A549 cells xenografted in ip dosed nu/nu mouse assessed as inhibition of tumor volume administered three times a week for 3 weeks; format: functional, organism-based; procedure, shortened: as §1
MDA-MB-231 [23] = test: Antitumor activity against human MDA-MB-231 cells by SRB method; format: functional, cell-based
OVCAR-3 [24] = test: Antitumor activity against human OVCAR3 cells at 1 uM by SRB method; format: functional, cell-based
MKN-45 [25] = test: Antitumor activity against human MKN45 cells by SRB method; format: functional, cell-based
PC-3 [26] = test: Antitumor activity against human PC3 cells at 1 uM by SRB method; format: functional, cell-based
SK-MEL-28 [27] = test: Antitumor activity against human SK-MEL-28 cells at 1 uM by SRB method; format: functional, cell-based
HepG2 [28] = test: Antitumor activity against human HepG2 cells by SRB method; format: functional, cell-based
A549 [29] = test: Antitumor activity against human A549 cells xenografted in nu/nu mouse assessed as inhibition of tumor volume at 10 mg/kg, ip administered three times a week for 3 weeks; format: functional; settings: 504 h, route intraperitoneal; procedure, shortened: as §1
A549 [30] = test: Antitumor activity against human A549 cells at 1 uM by SRB method; format: functional, cell-based
NCI-H226 [31] = test: Antitumor activity against human NCI-H226 cells by SRB method; format: functional, cell-based
K562 [32] = test: Antitumor activity against human K562 cells at 1 uM by SRB method; format: functional, cell-based
K562 [33] = test: Antitumor activity against human K562 cells by SRB method; format: functional, cell-based
HCT-116 [34] = test: Antitumor activity against human HCT116 cells by SRB method; format: functional, cell-based
UMRC2 [35] = test: Antitumor activity against human UMRC2 cells at 1 uM by SRB method; format: functional, cell-based
LNCaP [36] = test: Antitumor activity against human LNCAP cells at 1 uM by SRB method; format: functional, cell-based
U-251 [37] = test: Antitumor activity against human U251 cells at 1 uM by SRB method; format: functional, cell-based
HeLa [38] = test: Antitumor activity against human HeLa cells at 1 uM by SRB method; format: functional, cell-based
HepG2 [39] = test: Antitumor activity against human HepG2 cells at 1 uM by SRB method; format: functional, cell-based
UMRC2 [40] = test: as §2; format: functional, cell-based
PANC-1 [41] = test: Antitumor activity against human PANC1 cells by SRB method; format: functional, cell-based

Question: Which results are given for `Nc1ccn([C@@H]2C(F)=C(CO)[C@@H](O)[C@H]2O)c(=O)n1` [RODUCITABINE]?
Answer: Activity (MKN-45 [1]): Active; Activity (MDA-MB-231 [2]): Active; Activity (MCF7 [3]): Active; pIC50 (A549 [4]): 6.30; Activity (HT-29 [5]): Active; Activity (HCT-116 [6]): Active; Activity (NCI-H226 [7]): Active; pIC50 (PC-3 [8]): 6.20; Activity (Mus musculus): Non-toxic; inhibition (A549 [9]): Dose-dependent effect; pIC50 (MCF7 [10]): 6.47; inhibition in vivo at 3 mg/kg (A549 [11]): 31.8%; pIC50 (HeLa [12]): 5.87; pIC50 (LNCaP [13]): 5.57; pIC50 (U-251 [14]): 6.08; Activity (PANC-1 [15]): Active; pIC50 [16]: 6.08; inhibition (MDA-MB-231 [17]): Dose-dependent effect; pIC50 (HT-29 [18]): 6.55; pIC50 (OVCAR-3 [19]): 6.10; pIC50 (SK-MEL-28 [20]): 5.86; inhibition (A549 [21]): Dose-dependent effect; inhibition (A549 [22]): Dose-dependent effect; pIC50 (MDA-MB-231 [23]): 6.74; Activity (OVCAR-3 [24]): Active; pIC50 (MKN-45 [25]): 6.47; Activity (PC-3 [26]): Active; Activity (SK-MEL-28 [27]): Active; pIC50 (HepG2 [28]): 6.10; inhibition in vivo at 10 mg/kg (A549 [29]): 58.1%; Activity (A549 [30]): Active; pIC50 (NCI-H226 [31]): 6.60; Activity (K562 [32]): Active; pIC50 (K562 [33]): 6.09; pIC50 (HCT-116 [34]): 6.72; Activity (UMRC2 [35]): Active; Activity (LNCaP [36]): Active; Activity (U-251 [37]): Active; Activity (HeLa [38]): Active; Activity (HepG2 [39]): Active

Question: With `Nc1ccn([C@H]2C[C@H](O)C(CO)=C2F)c(=O)n1` as the compound, how does the Activity (A549 [4]) read?
Answer: inactive

Question: And the Activity (PC-3 [8])?
Answer: inactive

Question: And the Activity (MCF7 [10])?
Answer: inactive

Question: What about the Activity (HeLa [12]) of the same compound?
Answer: inactive

Question: What about the Activity (LNCaP [13]) of the same compound?
Answer: inactive

Question: And the Activity (U-251 [14])?
Answer: inactive

Question: And the Activity (UMRC2 [40])?
Answer: inactive

Question: And the Activity (HT-29 [18])?
Answer: inactive

Question: What about the Activity (OVCAR-3 [19]) of the same compound?
Answer: inactive

Question: And the Activity (SK-MEL-28 [20])?
Answer: inactive

Question: What about the Activity (PANC-1 [41]) of the same compound?
Answer: inactive

Question: And the Activity (MDA-MB-231 [23])?
Answer: inactive

Question: What about the Activity (MKN-45 [25]) of the same compound?
Answer: inactive

Question: And the Activity (HepG2 [28])?
Answer: inactive

Question: And the Activity (NCI-H226 [31])?
Answer: inactive

Question: What about the Activity (K562 [33]) of the same compound?
Answer: inactive

Question: What about the Activity (HCT-116 [34]) of the same compound?
Answer: inactive

Question: For `Nc1ccn([C@@H]2O[C@H](CO)[C@@H](O)C2(F)F)c(=O)n1` [GEMCITABINE], which inhibition in vivo at 10 mg/kg (A549 [29]) is on record?
Answer: 76.7%
